Test results as given in ChEMBL document CHEMBL1136726, “Synthesis and characterization of iodine-123 labeled 2beta-carbomethoxy-3beta-(4'-((Z)-2-iodoethenyl)phenyl)nortropane. A ligand for in vivo imaging of serotonin transporters by single-photon-emission tomography” (J Med Chem, 2003).

Tests used:
Assay type in all cases: ADME, organism-based
[1] = tested on: Rattus norvegicus; assay: Distribution of radioactivity in rat brain region cerebellum 60 min after intravenous administration of iodine labeled compound in presence of fluvoxamine blocker in study 1; conditions: in vivo, 1 h
Method in brief: (§1)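 Male Sprague–Dawley rats (250–300 g), ketamine-anesthetized. Blocker (2 mg/kg) or none was given iv 15 min before tail-vein radioligand (10 µCi in 0.2 mL 10% EtOH/saline). Rats were killed at 60 min with im pentobarbital. Brain regions were dissected, weighed and gamma-counted. % dose/g was taken from decay-corrected, background-subtracted counts versus the injected dose.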

[2] = tested on: Rattus norvegicus; assay: Distribution of radioactivity in rat brain striatum 120 min after intravenous administration of iodine labeled compound; conditions: in vivo, 2 h
Method in brief: (§2)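 Male Sprague–Dawley rats (225–300 g) under ketamine anaesthesia were given [123I]ZIENT (10 μCi) in 0.2 mL 10% EtOH/0.9% NaCl into the tail vein, with a saline flush. Hypothalamus, prefrontal cortex, striatum, pons and cerebellum were dissected and gamma-counted. % injected dose/g came from decay-corrected counts against the diluted injected dose, and region/cerebellum ratios were taken from these. Mean ± SE, n=4–5.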

[3] = tested on: Rattus norvegicus; assay: Distribution of radioactivity in rat brain striatum 30 min after intravenous administration of iodine labeled compound; conditions: in vivo, 0.5 h; method in brief: as §2
[4] = tested on: Rattus norvegicus; assay: Distribution of radioactivity in rat brain striatum 5 min after intravenous administration of iodine labeled compound; conditions: in vivo; method in brief: as §2
[5] = tested on: Rattus norvegicus; assay: Distribution of radioactivity in rat heart 120 min after intravenous administration of iodine labeled compound; conditions: in vivo, 2 h
Method in brief: (§3)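 Tail-vein injection of [123I]ZIENT (10 μCi in 0.2 mL 10% EtOH/0.9% NaCl, then 0.4 mL saline flush) into ketamine-anaesthetised male Sprague–Dawley rats (225–300 g). Animals were killed by cardiac excision at set times. Organs were excised, rinsed, blotted, weighed and gamma-counted. % dose/g was calculated against diluted aliquots of injectate. Mean ± SE, n=4–5.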

[6] = tested on: Rattus norvegicus; assay: Distribution of radioactivity in rat heart 60 min after intravenous administration of iodine labeled compound; conditions: in vivo, 1 h; method in brief: as §3
[7] = tested on: Rattus norvegicus; assay: Distribution of radioactivity in rat kidney 5 min after intravenous administration of iodine labeled compound; conditions: in vivo; method in brief: as §3
[8] = tested on: Rattus norvegicus; assay: Distribution of radioactivity in rat kidney 60 min after intravenous administration of iodine labeled compound; conditions: in vivo, 1 h; method in brief: as §3
[9] = tested on: Rattus norvegicus; assay: Distribution of radioactivity in rat liver 30 min after intravenous administration of iodine labeled compound; conditions: in vivo, 0.5 h; method in brief: as §3
[10] = tested on: Rattus norvegicus; assay: Distribution of radioactivity in rat blood 5 min after intravenous administration of iodine labeled compound; conditions: in vivo
Method in brief: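 Male Sprague–Dawley rats (225–300 g) under ketamine received 10 µCi radioligand in 0.2 mL 10% EtOH/0.9% NaCl via tail vein, then a saline flush. Killed by cardiac excision at set times. Organs were excised, weighed and gamma-counted. % dose/g was taken against diluted injectate. Mean ± SE and range, n=4 (5 min) or 5 (30–120 min).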

[11] = tested on: Rattus norvegicus; assay: Distribution of radioactivity in rat brain region striatum 60 min after intravenous administration of iodine labeled compound in presence of fluvoxamine blocker in study 1; conditions: in vivo, 1 h
Method in brief: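 Male Sprague–Dawley rats (250–300 g), ketamine-anaesthetised, received [123I]ZIENT (10 μCi) in 0.2 mL 10% ethanol/0.9% NaCl via the tail vein. […] Rats were killed at 60 min with pentobarbital, brain regions dissected and gamma-counted. Values are % dose/g from decay-corrected, background-subtracted counts against the diluted injected dose.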

[12] = tested on: Rattus norvegicus; assay: Distribution of radioactivity in rat brain 60 min after intravenous administration of iodine labeled compound; conditions: in vivo, 1 h
[13] = tested on: Rattus norvegicus; assay: Distribution of radioactivity in rat brain cerebellum 120 min after intravenous administration of iodine labeled compound; conditions: in vivo, 2 h
Method in brief: (§4)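 Male Sprague–Dawley rats (225–300 g) under ketamine received 10 µCi radioligand iv (tail vein) in 10% EtOH/saline. Hypothalamus, prefrontal cortex, striatum, pons and cerebellum were dissected, weighed and gamma-counted. % injected dose/g was taken from decay-corrected counts versus diluted dose. Mean ± SE and range, n=5 (5, 30 min) or 4 (60, 120 min).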

[14] = tested on: Rattus norvegicus; assay: Distribution of radioactivity in rat brain hypothalamus 120 min after intravenous administration of iodine labeled compound; conditions: in vivo, 2 h; method in brief: as §4
[15] = tested on: Rattus norvegicus; assay: Distribution of radioactivity in rat brain pons 120 min after intravenous administration of iodine labeled compound; conditions: in vivo, 2 h; method in brief: as §4
[16] = tested on: Rattus norvegicus; assay: Distribution of radioactivity in rat brain prefrontal cortex 120 min after intravenous administration of iodine labeled compound; conditions: in vivo, 2 h; method in brief: as §4
[17] = tested on: Rattus norvegicus; assay: Distribution of radioactivity in rat brain prefrontal cortex 30 min after intravenous administration of iodine labeled compound; conditions: in vivo, 0.5 h; method in brief: as §4
[18] = tested on: Rattus norvegicus; assay: Distribution of radioactivity in rat brain prefrontal cortex 60 min after intravenous administration of iodine labeled compound; conditions: in vivo, 1 h; method in brief: as §4
[19] = tested on: Rattus norvegicus; assay: Distribution of radioactivity in rat lung 120 min after intravenous administration of iodine labeled compound; conditions: in vivo, 2 h; method in brief: as §3
[20] = tested on: Rattus norvegicus; assay: Distribution of radioactivity in rat spleen 60 min after intravenous administration of iodine labeled compound; conditions: in vivo, 1 h; method in brief: as §3
[21] = tested on: Rattus norvegicus; assay: Distribution of radioactivity in rat testis 30 min after intravenous administration of iodine labeled compound; conditions: in vivo, 0.5 h; method in brief: as §3
[22] = tested on: Rattus norvegicus; assay: Ratio of distribution of radioactivity in rat brain hypothalamus and cerebellum 30 min after intravenous administration of iodine labeled compound; conditions: in vivo, 0.5 h; method in brief: as §2
[23] = tested on: Rattus norvegicus; assay: Ratio of distribution of radioactivity in rat brain prefrontal cortex and cerebellum 30 min after intravenous administration of iodine labeled compound; conditions: in vivo, 0.5 h; method in brief: as §2
[24] = tested on: Rattus norvegicus; assay: Ratio of distribution of radioactivity in rat brain prefrontal cortex and cerebellum 5 min after intravenous administration of iodine labeled compound; conditions: in vivo; method in brief: as §2
[25] = tested on: Rattus norvegicus; assay: Ratio of distribution of radioactivity in rat brain region pons and cerebellum 60 min after intravenous administration of iodine labeled compound in presence of RTI-113 blocker in study 1; conditions: in vivo, 1 h
[26] = tested on: Rattus norvegicus; assay: Distribution of radioactivity in rat spleen 30 min after intravenous administration of iodine labeled compound; conditions: in vivo, 0.5 h; method in brief: as §3
[27] = tested on: Rattus norvegicus; assay: Distribution of radioactivity in rat brain region hypothalamus 60 min after intravenous administration of iodine labeled compound in absence of blocker in study 1; conditions: in vivo, 1 h; method in brief: as §1

For `COC(=O)[C@@H]1C2CCC(C[C@@H]1c1ccc(/C=C\I)cc1)N2` (some centres not stated), the “Distribution (dose/g)” value [1] was 0.17%, the “Distribution (dose/g)” value [2] was 0.49% and the “Distribution (dose/g)” value [3] was 0.72%. For the same compound, the “Distribution (dose/g)” value [4] was 0.64%, the “Distribution (dose/g)” value [5] was 0.22% and the “Distribution (dose/g)” value [6] was 0.29%. For the same compound, the “Distribution (dose/g)” value [7] was 1.13%, the “Distribution (dose/g)” value [8] was 0.34% and the “Distribution (dose/g)” value [9] was 0.31%. The “Distribution (dose/g)” value [10] was 0.44%, the “Distribution (dose/g)” value [11] was 0.3% and the “Distribution (dose/g)” value [12] was 0.62%. The “Distribution (dose/g)” value [13] was 0.12%, the “Distribution (dose/g)” value [14] was 0.59% and the “Distribution (dose/g)” value [15] was 0.4%. For the same compound, the “Distribution (dose/g)” value [16] was 0.49%, the “Distribution (dose/g)” value [17] was 0.82% and the “Distribution (dose/g)” value [18] was 0.82%. For the same compound, the “Distribution (dose/g)” value [19] was 0.76%, the “Distribution (dose/g)” value [20] was 0.61% and the “Distribution (dose/g)” value [21] was 0.34%. The “Distribution (dose/g)” value [22] was 2.38%, the “Distribution (dose/g)” value [23] was 2.56% and the “Distribution (dose/g)” value [24] was 1.45%. The “Distribution (dose/g)” value [25] was 2.24%, the “Distribution (dose/g)” value [26] was 0.81% and the “Distribution (dose/g)” value [27] was 0.92%.
